Assay results: ChEMBL document CHEMBL1914438, “Synthesis and biological activity of novel N-cycloalkyl-(cycloalkylaryl)-2-[(3-R-2-oxo-2H-[1,2,4]triazino[2,3-c]quinazoline-6-yl)thio]acetamides” (2011)

How the values were obtained:
Assay type in all cases: functional
[1] = Cytotoxicity against human NCI60 cells assessed as cell growth at 10^-5 M after 48 hrs by SRB assay; settings: NCI60, 48 h, read-out: Activity
In short: (§1)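 NCI human tumor cell line panel from nine cancer types. Each line was inoculated and preincubated 24–48 h, then exposed to a single concentration (10^-5 M) for 48 h. Growth was read by sulforhodamine B protein staining, measured spectrophotometrically. Value reported as percent growth of treated cells relative to untreated controls.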

786-0 = assay: Cytotoxicity against human 786-0 cells assessed as cell growth at 10^-5 M after 48 hrs by SRB assay; settings: 786-0, 48 h, read-out: Activity
In short: (§2)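 NCI 60-cell-line one-dose primary screen: cells inoculated and preincubated 24–48 h, then test agent added at a single 10^-5 M concentration for a further 48 h. Endpoint is sulforhodamine B protein staining read spectrophotometrically. Reported as percent growth relative to untreated control cells.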

DU-145 [2] = assay: Cytotoxicity against human DU145 cells assessed as cell growth at 10^-5 M after 48 hrs by SRB assay; settings: DU-145, 48 h, read-out: Activity; in short: as §2
CCRF-CEM = assay: Growth inhibition of human CCRF-CEM cells after 48 hrs by SRB assay
In short: (§3)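 NCI panel of about 60 human tumor lines, 48 h continuous exposure at five 10-fold dilutions from 10^-4 to 10^-8 M. SRB protein staining was read as absorbance at time zero, in untreated controls and at each concentration. GI50 is the concentration giving 50% lower net protein increase than controls. TGI is where Ti = Tz, and LC50 is 50% protein loss versus start.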

COLO 205 = assay: Growth inhibition of human COLO205 cells after 48 hrs by SRB assay; settings: COLO 205, 48 h; in short: as §3
HT-29 = assay: Growth inhibition of human HT-29 cells after 48 hrs by SRB assay; settings: HT-29, 48 h; in short: as §3
LOX IMVI [3] = assay: Growth inhibition of human LOXIMVI cells after 48 hrs by SRB assay; in short: as §3
Malme-3M = assay: Growth inhibition of human MALME-3M cells after 48 hrs by SRB assay; in short: as §3
OVCAR-3 = assay: Growth inhibition of human OVCAR3 cells after 48 hrs by SRB assay; settings: OVCAR-3, 48 h; in short: as §3
OVCAR-4 [4] = assay: Growth inhibition of human OVCAR4 cells after 48 hrs by SRB assay; settings: OVCAR-4, 48 h; in short: as §3
DU-145 [5] = assay: Growth inhibition of human DU145 cells after 48 hrs by SRB assay; settings: DU-145, 48 h; in short: as §3
[6] = Growth inhibition of human Hs 578T cells after 48 hrs by SRB assay; in short: as §3
T47D = assay: Growth inhibition of human T47D cells after 48 hrs by SRB assay
In short: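 NCI 60-cell-line human tumor panel. Cells were inoculated and preincubated for 24–48 h, then exposed continuously to compound for 48 h. Primary screen used a single 10^-5 M concentration. Growth was measured by sulforhodamine B protein staining, read spectrophotometrically, and reported as percent growth versus untreated controls. Selected compounds were also run at five 10-fold dilutions (10^-4 to 10^-8 M) to derive GI50 from time-zero-corrected absorbances.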

Staphylococcus aureus = assay: Antibacterial activity against Staphylococcus aureus assessed as zone of inhibition at 0.1 mg/mL after 24 hrs by stiff-plate agar-diffusion method; settings: read-out: DIZ
Aspergillus niger = assay: Antifungal activity against Aspergillus niger assessed as zone of inhibition at 0.1 mg/mL after 48 to 72 hrs by stiff-plate agar-diffusion method; settings: read-out: DIZ
SNB-75 = assay: Cytotoxicity against human SNB75 cells assessed as cell growth at 10^-5 M after 48 hrs by SRB assay; settings: SNB-75, 48 h, read-out: Activity; in short: as §1
SR = assay: Cytotoxicity against human SR cells assessed as cell growth at 10^-5 M after 48 hrs by SRB assay; settings: read-out: Activity; in short: as §1
M14 = assay: Cytotoxicity against human M14 cells assessed as cell growth at 10^-5 M after 48 hrs by SRB assay; settings: M14, 48 h, read-out: Activity; in short: as §2
UACC-257 = assay: Cytotoxicity against human UACC257 cells assessed as cell growth at 10^-5 M after 48 hrs by SRB assay; settings: UACC-257, 48 h, read-out: Activity; in short: as §1
SK-OV-3 = assay: Cytotoxicity against human SKOV3 cells assessed as cell growth at 10^-5 M after 48 hrs by SRB assay; settings: SK-OV-3, 48 h, read-out: Activity; in short: as §1
LOX IMVI [7] = assay: Cytotoxicity against human LOXIMVI cells assessed as cell growth at 10^-5 M after 48 hrs by SRB assay; settings: read-out: Activity; in short: as §2
HOP-92 = assay: Cytotoxicity against human HOP92 cells assessed as cell growth at 10^-5 M after 48 hrs by SRB assay; settings: HOP-92, 48 h, read-out: Activity; in short: as §2
OVCAR-4 [8] = assay: Cytotoxicity against human OVCAR4 cells assessed as cell growth at 10^-5 M after 48 hrs by SRB assay; settings: OVCAR-4, 48 h, read-out: Activity; in short: as §1
NCI-H23 = assay: Cytotoxicity against human NCI-H23 cells assessed as cell growth at 10^-5 M after 48 hrs by SRB assay; settings: NCI-H23, 48 h, read-out: Activity; in short: as §1
NCI-H460 = assay: Cytotoxicity against human NCI-H460 cells assessed as cell growth at 10^-5 M after 48 hrs by SRB assay; settings: NCI-H460, 48 h, read-out: Activity; in short: as §1
SK-MEL-28 = assay: Cytotoxicity against human SK-MEL-28 cells assessed as cell growth at 10^-5 M after 48 hrs by SRB assay; settings: SK-MEL-28, 48 h, read-out: Activity; in short: as §1
IGROV-1 = assay: Cytotoxicity against human IGROV1 cells assessed as cell growth at 10^-5 M after 48 hrs by SRB assay; settings: IGROV-1, 48 h, read-out: Activity; in short: as §2
[9] = test system: Photobacterium leiognathi; assay: Antibacterial activity against Photobacterium leiognathi Sh1 assessed as inhibition of bacterial luminescence at 0.025 mg/mL after 10 mins by bioluminometry-based acute action test; parameters: scale not given: the % may be the effect or the level left
In short: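 Marine P. leiognathi Sh1 (Azov Sea shrimp isolate) diluted in chloride solution to 10^5 cells/mL; compounds suspended in DMSO mixed with 1 mL bacterial suspension. Acute test: 10 min at 25 °C, then bioluminescence measured by bioluminometer as % of compound-free control. Tetracycline reference.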

[10] = read-out: pLC50 (the source's name) (converted)

Q: What does the source list for `CCC1C2CCC(C2)C1NC(=O)CSc1nc2ccccc2c2nc(=O)c(-c3ccc(OC)cc3)nn12` (stereo not drawn)?
A: growth at 10 µM [1]: 73.7%; growth at 10 µM (786-0): 77.7%; growth at 10 µM (DU-145 [2]): -32%; GI50 (CCRF-CEM): 2 µM; CC50 (CCRF-CEM; [10]): > 50.1 µM; TGI (CCRF-CEM; read-out: pTGI): > 50.1 µM; GI50 (COLO 205): 3.47 µM; CC50 (COLO 205; [10]): > 50.1 µM; TGI (COLO 205; read-out: pTGI): > 50.1 µM; GI50 (HT-29): 3.24 µM; CC50 (HT-29; [10]): > 50.1 µM; TGI (HT-29; read-out: pTGI): > 50.1 µM; GI50 (LOX IMVI [3]): 3.55 µM; CC50 (LOX IMVI [3]; [10]): > 50.1 µM; TGI (LOX IMVI [3]; read-out: pTGI (converted)): 18.2 µM; GI50 (Malme-3M): 3.89 µM; CC50 (Malme-3M; [10]): > 50.1 µM; TGI (Malme-3M; read-out: pTGI (converted)): 24.5 µM; GI50 (OVCAR-3): 1.48 µM; CC50 (OVCAR-3; [10]): 28.2 µM; TGI (OVCAR-3; read-out: pTGI (converted)): 5.62 µM; GI50 (OVCAR-4 [4]): 1.66 µM; CC50 (OVCAR-4 [4]; [10]): 43.7 µM; TGI (OVCAR-4 [4]; read-out: pTGI (converted)): 6.31 µM; GI50 (DU-145 [5]): 3.16 µM; CC50 (DU-145 [5]; [10]): > 50.1 µM; TGI (DU-145 [5]; read-out: pTGI (converted)): 37.2 µM; GI50 [6]: 3.89 µM; CC50 [6, 10]: > 50.1 µM; TGI ([6]; read-out: pTGI (converted)): 20 µM; GI50 (T47D): 3.72 µM; CC50 (T47D; [10]): > 50.1 µM; TGI (T47D; read-out: pTGI): > 50.1 µM; zone of inhibition at 100 µg/mL (Staphylococcus aureus): 0 mm; zone of inhibition at 100 µg/mL (Aspergillus niger): 0 mm; growth at 10 µM (SNB-75): 4.94%; growth at 10 µM (SR): 7.67%; growth at 10 µM (M14): 44.2%; growth at 10 µM (UACC-257): 55.6%; growth at 10 µM (SK-OV-3): -5.12%; growth at 10 µM (LOX IMVI [7]): 70.5%; growth at 10 µM (HOP-92): 57%; growth at 10 µM (OVCAR-4 [8]): -58.5%; growth at 10 µM (NCI-H23): 62.8%; growth at 10 µM (NCI-H460): 56%; growth at 10 µM (SK-MEL-28): 68.7%; growth at 10 µM (IGROV-1): 17%; Activity [9]: 38.5%
